Here are results for one compound from ChEMBL document CHEMBL4825692, “Benzofuranyl-2-imidazoles as imidazoline I2 receptor ligands for Alzheimer's disease” (Eur J Med Chem, 2021).

Structures are written as SMILES. pKi: −log10 of the molar value.

A short description of series [1]: Permeability of compound by PAMPA-BBB assay. The series is classed as ADME.
A short description of series [2]: Solubility of the compound in 1% DMSO solution. The series is classed as physicochemical.
The test system of series [3] is Mus musculus. The experiment in a line: Neuroprotection in naive mouse assessed as reduction in hippocampal FADD protein level at 50 mg/kg, ip by Western blot analysis relative to control. The arrangement: scale not given: the % may be the effect or the level left. The series is classed as functional. Summed up: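 Adult naive CD-1 mice received one i.p. dose (n = 7) or saline vehicle (2 ml/kg, n = 6) and were killed 1 h later. Hippocampal protein (40 µg) was run on 10% SDS-PAGE, blotted to nitrocellulose and probed with anti-FADD, then ECL. Band IOD densitometry was expressed as % of same-gel vehicle controls, averaged over 2–4 gels per sample.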
(Immunoblotting shows a protein as a band on a membrane.)

The next series concerns HCT-116. The experiment in a line: Cytotoxicity against human HCT-116 cells at 100 uM by real time IncuCyte proliferation assay. As to conditions: hct-116, 100 µM; call rule not given here. The series is classed as cell-based. Summed up:
(§1)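 Adherent lines (LN-229, Capan-1, HCT-116, NCI-H460) seeded at 500–1500 cells/well and treated after overnight attachment. Suspension lines (HL-60, K-562, Z-138, DND-41) seeded at 2500–5500 cells/well directly with compound. Highest concentration 100 μM; proliferation tracked by real-time IncuCyte imaging over 72 h at 37 °C.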

The species named for series [4] is Mus musculus. The experiment in a line: Displacement of [3H]2-BFI from imidazoline I2 receptor in Swiss mouse brain cerebral cortex membrane assessed as occupancy at high affinity site measured after 45 mins by liquid scintillation counting spectrometry.
The test system of a further series is Z-138. The experiment in a line: Cytotoxicity against human Z138 cells at 100 uM by real time IncuCyte proliferation assay. As to conditions: z-138, 100 µM. The series is classed as cell-based. Summed up: as §1
For the next series, the target named is Cytochrome P450 3A4 (Homo sapiens, UniProt P08684). Put plainly: Inhibition of CYP3A4 (unknown origin) using as 7-BFC as substrate at 10 uM. The series is classed as ADME. Summed up: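 Recombinant human CYP1A2, CYP2C9, CYP2C19, CYP2D6 and CYP3A4 (7-BFC or DBF as probe) were tested with probe substances and fluorescent detection, with test compound at 10 μM.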

A short description of series [5]: Solubility of the compound in 99 % PBS buffer solution. The series is classed as physicochemical.
Series [6] is described as follows: Solubility of compound at pH 4.61. The series is classed as physicochemical. Conditions: buffer. Summed up: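 Solubility was measured at pH 1.13, 4.61 and 6.97, simulating gastric and intestinal fluids, and classed by European Pharmacopoeia terms.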
Series [7] is described as follows: Displacement of [3H]clonidine from imidazoline I1 receptor low affinity site in rat hypothalamic membranes measured after 30 mins by liquid scintillation counting spectrometry. The series is classed as cell membranes, Hypothalamus, Membrane. (In general: In a radioligand displacement assay an active substance lowers the binding of a labelled ligand.)
Series [8] is described as follows: Plasma protein binding in human assessed as unbound fraction. The series is classed as ADME, cell-free.
Series [9] is described as follows: AUC (0 to infinity) in CD-1 mouse at 10 mg/kg, po measured after 24 hrs by HPLC/UV-VS analysis. It counts as ADME, organism-based. Conditions: in vivo. Also on record: route oral, time 24 hrs, dose 10 mg/kg. A digest of the protocol:
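Male CD1 mice; plasma concentration of drug at 15 min to 24 h after a single oral 10 mg/kg dose, measured by HPLC with UV at 290 nm (calibration 0,025-5 μg/mL, peak area ratio). Non-compartmental analysis of mean concentration–time curves: AUC by trapezoidal rule, Cmax read directly from the mean curve.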

Cytochrome P450 3A4, sequence (P08684 whole entry): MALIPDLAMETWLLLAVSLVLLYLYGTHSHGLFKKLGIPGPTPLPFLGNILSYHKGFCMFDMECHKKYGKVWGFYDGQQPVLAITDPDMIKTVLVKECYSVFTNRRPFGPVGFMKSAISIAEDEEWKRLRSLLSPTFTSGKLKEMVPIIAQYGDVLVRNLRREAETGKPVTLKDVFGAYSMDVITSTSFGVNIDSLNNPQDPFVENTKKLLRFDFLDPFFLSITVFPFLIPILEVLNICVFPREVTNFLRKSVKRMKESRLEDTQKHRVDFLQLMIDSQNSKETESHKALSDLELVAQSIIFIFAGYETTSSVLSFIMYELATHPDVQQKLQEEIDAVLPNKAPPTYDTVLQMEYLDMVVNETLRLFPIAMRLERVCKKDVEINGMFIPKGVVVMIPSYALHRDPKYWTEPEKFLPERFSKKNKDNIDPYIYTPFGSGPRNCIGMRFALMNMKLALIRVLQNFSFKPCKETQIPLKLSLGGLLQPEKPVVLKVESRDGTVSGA

As usually defined, the Papp is the rate of passage across a membrane or cell layer, normalised by area and donor concentration. In general, solubility refers to the concentration that dissolves in the medium under given conditions. What is called pKi is the Ki on a negative log10 scale, so that one unit is a factor of ten. A word on the fraction unbound: it is the share of the substance not bound to proteins or other matrix. Broadly, the AUC(0-inf) is total exposure, with the tail of the curve extrapolated. With `Cl.c1ccc2oc(-c3ncc[nH]3)cc2c1`, the Papp in series [1] stood at 13.6 ×10⁻⁶ cm/s. Further, the solubility in series [2] was 52.5 µM; in [5], 52.5 µM; in series [6], “Soluble”. The Activity was 34% in the series with Mus musculus [3], “Non-Toxic” with HCT-116, 41% in the series listed under Mus musculus [4] and “Non-Toxic” with Z-138. On Cytochrome P450 3A4, the “inhibition (INH)” value was “Not Active”. In series [7], the pKi was 3.94. Besides, the fraction unbound in [8] turned out to be 0.071. The AUC(0-inf) in series [9] amounted to 2600 ng·h/mL.
